From ChEMBL document CHEMBL3997809, “Design and synthesis of a new series of 3,5-disubstituted isoxazoles active against Trypanosoma cruzi and Leishmania amazonensis” (Eur J Med Chem, 2017)
Active and inactive are the calls of the source. The rule behind the calls is not given here.

Tests used:
Trypanosoma cruzi [1] = assay: Growth inhibition of Trypanosoma cruzi Tulahuen amastigote forms infected in human THP1 cells at 100 uM after 48 hrs relative to control; type: functional; conditions: THP-1, 48 h, read-out: GI
Summary of the method: (§1)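 PMA-differentiated THP-1 macrophages (4.0 × 10^4 cells/well, 100 ng/ml, 72 h) infected with trypomastigotes at 2:1 parasite/cell overnight at 37 °C. Washed, then 24 h more for amastigote transformation. Compounds added in triplicate for 48 h at 37 °C, 5% CO2. Read-out: CPRG 100 µM with 0.1% NP-40 for 16 h, OD 570/630 nm. Negative control DMSO 1%.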

Trypanosoma cruzi [2] = assay: Trypanocidal activity against Trypanosoma cruzi Tulahuen amastigote forms infected in human THP1 cells after 48 hrs; type: functional, cell-based; conditions: THP-1, 48 h; summary of the method: as §1
Trypanosoma cruzi [3] = assay: Trypanocidal activity against Trypanosoma cruzi Tulahuen trypomastigote forms at 3.9 to 250 uM after 72 hrs by MTT assay; type: functional
Summary of the method: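 Culture-derived Tulahuen trypomastigotes raised from infected L929 cells, 1.5 × 10^6 parasites/well. Compounds serially diluted from 250 to 3.9 µM, incubated 72 h at 37 °C, 5% CO2. Viability by MTT, OD 540 nm after dissolving formazan in DMSO. Negative control DMSO 1%.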

Leishmania amazonensis [4] = assay: Growth inhibition of Leishmania amazonensis MHOM/BR/77/LTB0016 amastigote forms expressing beta-galactosidase infected in human THP1 cells at 100 uM after 48 hrs relative to control; type: functional; conditions: for inhibition of growth at 100 µM: MHOM/BR/77/LTB0016, THP-1, 48 h, read-out: GI
Summary of the method: (§2)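 THP-1 cells seeded at 4.0 × 10^4 cells/well and differentiated with PMA 100 ng/ml for 72 h. Promastigotes (4-day culture) opsonized 1 h at 34 °C in RPMI-1640 with 10% heat-inactivated human B+ serum. Infection at 10:1 parasite/cell for 3 h at 34 °C, washed, then 24 h for amastigote transformation. Compound treatment in triplicate for 48 h at 34 °C. Read-out: CPRG 100 µM with 0.1% NP-40, 16 h, OD 570/630 nm. Negative control DMSO 1%.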

Leishmania amazonensis [5] = assay: Antileishmanial activity against Leishmania amazonensis MHOM/BR/77/LTB0016 amastigote forms expressing beta-galactosidase infected in human THP1 cells after 48 hrs; type: functional, cell-based; conditions: MHOM/BR/77/LTB0016, THP-1, 48 h; summary of the method: as §2
Trypanosoma cruzi [6] = assay: Antitrypanosomal activity against Trypanosoma cruzi trypomastigote forms; type: functional
[7] = Cytotoxicity against human THP1 cells assessed as reduction in cell viability after 72 hrs by MTT assay; type: cell-based; conditions: THP-1 cells
Summary of the method: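 PMA-differentiated THP-1 cells exposed to serial dilutions from 15.6 to 500 µM for 72 h at 37 °C, 5% CO2. Viability by MTT reduction to formazan, dissolved in DMSO, OD 540 nm. Gives CC50.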

[8] = Selectivity index, ratio of CC50 for human THP1 cells to IC50 for Trypanosoma cruzi Tulahuen amastigote forms infected in human THP1 cells; type: toxicity, cell-based; conditions: read-out: Ratio CC50/IC50
Summary of the method: (§3)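 Ratio of CC50 from the 72 h MTT assay in PMA-differentiated THP-1 cells to IC50 against intracellular amastigotes in THP-1 cells measured by CPRG read-out after 48 h.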

Trypanothione reductase = Trypanothione reductase (Trypanosoma cruzi, UniProt P28593); assay: Inhibition of Trypanosoma cruzi trypanothione reductase expressed in Escherichia coli BL21(DE3) using T(S)2 as substrate incubated for 30 mins in presence of NADPH measured for 30 mins
Summary of the method: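 Enzyme purified by affinity chromatography. Then T(S)2 1 µM and compound in DMSO added, 30 min at 27 °C, followed by further DTNB. A412 followed for 30 min. Negative control DMSO 1%.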

Trypanosoma cruzi [9] = assay: Growth inhibition of Trypanosoma cruzi Tulahuen amastigote forms infected in human THP1 cells at 20 uM after 48 hrs relative to control; type: functional; conditions: THP-1, 48 h, read-out: GI; summary of the method: as §1
Leishmania amazonensis [10] = assay: Growth inhibition of Leishmania amazonensis MHOM/BR/77/LTB0016 amastigote forms expressing beta-galactosidase infected in human THP1 cells at 2 uM after 48 hrs relative to control; type: functional; conditions: MHOM/BR/77/LTB0016, THP-1, 48 h, read-out: GI; summary of the method: as §2
[11] = Selectivity index, ratio of CC50 for human THP1 cells to IC50 for Leishmania amazonensis MHOM/BR/77/LTB0016 amastigote forms expressing beta-galactosidase infected in human THP1 cells; type: toxicity, cell-based; conditions: read-out: Ratio CC50/IC50; summary of the method: as §3
Leishmania infantum = assay: Growth inhibition of Leishmania infantum MHOM/BR/74/PP75 amastigote forms expressing beta-galactosidase infected in human THP1 cells at 50 uM after 48 hrs relative to control; type: functional; conditions: MHOM/BR/74/PP75, THP-1, 48 h, read-out: GI; summary of the method: as §2
Trypanosoma cruzi [12] = assay: Growth inhibition of Trypanosoma cruzi Tulahuen amastigote forms infected in human THP1 cells at 100 uM using compound after 1 week storage measured after 48 hrs; type: functional, cell-based
[13] = Chemical stability in DMSO after 1 week by mass spectrometric analysis; type: physicochemical; conditions: 168 h

Sequence of Trypanothione reductase (P28593 whole entry): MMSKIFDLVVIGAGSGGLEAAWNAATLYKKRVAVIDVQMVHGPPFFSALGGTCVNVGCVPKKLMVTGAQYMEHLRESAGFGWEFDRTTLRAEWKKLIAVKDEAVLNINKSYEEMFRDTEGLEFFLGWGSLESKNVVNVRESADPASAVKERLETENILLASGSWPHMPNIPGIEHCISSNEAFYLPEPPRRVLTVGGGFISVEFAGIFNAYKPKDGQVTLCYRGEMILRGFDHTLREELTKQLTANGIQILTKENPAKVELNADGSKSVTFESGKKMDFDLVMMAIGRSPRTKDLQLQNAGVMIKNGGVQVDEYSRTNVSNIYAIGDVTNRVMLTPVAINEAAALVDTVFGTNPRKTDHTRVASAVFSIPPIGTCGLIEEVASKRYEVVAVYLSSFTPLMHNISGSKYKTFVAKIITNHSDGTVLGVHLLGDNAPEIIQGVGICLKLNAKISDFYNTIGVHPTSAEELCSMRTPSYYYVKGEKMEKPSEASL

| Compound | inhibition of growth at 100 µM (Trypanosoma cruzi [1]) | IC50 (Trypanosoma cruzi [2]) | Activity (Trypanosoma cruzi [3]) | inhibition of growth at 100 µM (Leishmania amazonensis [4]) | IC50 (Leishmania amazonensis [5]) | CC50 at 72 h [7] | further results |
| --- | --- | --- | --- | --- | --- | --- | --- |
| c1ccc(-c2cc(-c3ccccc3)on2)cc1 [3,5-DIPHENYLISOXAZOLE] | 29.4% | > 100 µM | inactive | 6.03% | > 100 µM | – | – |
| COc1cc([C@@H]2O[C@@H](c3cc(OC)c(OC)c(OC)c3)[C@H](C)[C@H]2C)cc(OC)c1OC [GRANDISIN] | – | – | – | – | – | – | IC50 (Trypanosoma cruzi [6]): 3.7 µM |
| OCc1ccc(-c2cc(-c3ccc(F)cc3)no2)cc1 | 10.6% | > 100 µM | inactive | – | – | – | – |
| Cc1ccc(-c2cc(-c3ccc4c(c3)OCO4)no2)cc1 | 81.7% | 1.74 µM | inactive | 28.1% | > 100 µM | 81.3 µM | selectivity ratio [8]: 46.7; IC50 (Trypanothione reductase): > 100 µM |
| O=C(Cn1ccnc1[N+](=O)[O-])NCc1ccccc1 [BENZNIDAZOLE] | – | – | – | – | – | > 500 µM | inhibition of growth at 20 µM (Trypanosoma cruzi [9]): 85.9%; selectivity ratio [8]: > 49.1 |
| COc1ccc([C@H]2O[C@@H](c3ccc(OC)c(OC)c3)[C@@H](C)[C@@H]2C)cc1OC | – | – | – | – | – | – | IC50 (Trypanosoma cruzi [6]): 2.3 µM |
| c1ccc(-c2cc(-c3ccc4c(c3)OCO4)no2)cc1 | 64.8% | 23 µM | inactive | – | – | > 500 µM | selectivity ratio [8]: > 21.7; growth inhibition (GI) (Leishmania amazonensis [4]): inactive |
| CC(C)(C)OC(=O)Nc1ccc(-c2cc(-c3ccccc3)no2)cc1 | 0% | – | inactive | – | – | – | – |
| COc1ccc(-c2cc(-c3ccc(CO)cc3)on2)cc1OC | 14.2% | > 100 µM | inactive | – | – | – | – |
| O=[N+]([O-])c1ccc(-c2cc(CO)on2)cc1 | 12.2% | > 100 µM | inactive | 4.98% | > 100 µM | – | – |
| OCc1ccc(-c2cc(-c3ccccc3)no2)cc1 | 7.01% | > 100 µM | inactive | – | – | – | – |
| OCc1ccc(-c2cc(-c3ccc4c(c3)OCO4)no2)cc1 | 65% | 5.26 µM | inactive | 0% | – | 70.2 µM | selectivity ratio [8]: 13.3; IC50 (Trypanothione reductase): > 100 µM |
| CC(=O)OCc1ccc(-c2cc(-c3ccc4c(c3)OCO4)no2)cc1 | 47.6% | 23.2 µM | inactive | 15.7% | > 100 µM | > 500 µM | selectivity ratio [8]: > 21.5 |
| C[C@@H]1[C@H](O)[C@@H](C)/C=C/C=C/C=C/C=C/C=C/C=C/C=C/[C@H](O[C@@H]2O[C@H](C)[C@@H](O)[C@H](N)[C@@H]2O)C[C@@H]2O[C@](O)(C[C@@H](O)C[C@@H](O)[C@H](O)CC[C@@H](O)C[C@@H](O)CC(=O)O[C@H]1C)C[C@H](O)[C@H]2C(=O)O [AMPHOTERICIN B] | – | – | – | – | 0.14 µM | 27.9 µM | inhibition of growth at 2 µM (Leishmania amazonensis [10]): 81.6%; selectivity ratio [11]: 199 |
| ClCc1ccc(-c2cc(-c3ccc4c(c3)OCO4)no2)cc1 | 95.8% | 1.13 µM | inactive | 57.7% | 5.08 µM | 182 µM | selectivity ratio [8]: 161; selectivity ratio [11]: 35.8; inhibition of growth at 50 µM (Leishmania infantum): 9.01%; IC50 (Trypanothione reductase): > 100 µM |
| O=C(O)c1cc(-c2ccccc2)no1 | 0% | – | inactive | – | – | – | – |
| Nc1ccc(-c2cc(-c3ccccc3)no2)cc1 | 73% | 90.4 µM | inactive | – | – | 407 µM | selectivity ratio [8]: 4.5 |
| COc1ccc(-c2cc(CO)on2)cc1OC | 0% | – | inactive | – | – | – | – |
| OCc1cc(-c2ccc(F)cc2)no1 | 8.27% | > 100 µM | inactive | 3.35% | > 100 µM | – | – |
| COc1ccc(-c2cc(-c3ccc(CO)cc3)on2)cc1 | 5.77% | > 100 µM | inactive | – | – | – | – |
| OC[C@H]1O[C@H](OCc2cc(-c3ccccc3)no2)[C@H](O)[C@@H](O)[C@@H]1O | 7.3% | > 100 µM | inactive | 4.57% | > 100 µM | – | – |
| CC(=O)OC[C@H]1O[C@H](OCc2cc(-c3ccccc3)no2)[C@H](OC(C)=O)[C@@H](OC(C)=O)[C@@H]1OC(C)=O | 1.16% | > 100 µM | inactive | 2.06% | > 100 µM | – | – |
| OC[C@H]1O[C@H](OCc2cc(-c3ccc4c(c3)OCO4)no2)[C@H](O)[C@@H](O)[C@@H]1O | 2.93% | > 100 µM | inactive | 3.82% | > 100 µM | – | – |
| OCc1cc(-c2ccc3c(c2)OCO3)no1 | 1.95% | > 100 µM | inactive | – | – | – | – |
| COc1ccc(-c2cc(CN=[N+]=[N-])on2)cc1 | 60.4% | – | inactive | – | – | < 15.6 µM | growth inhibition (GI) (Trypanosoma cruzi [12]): inactive; Stability [13]: Unstable |
| COc1ccc(-c2cc(CO)on2)cc1 | 9.32% | > 100 µM | inactive | – | – | – | – |
| OCc1cc(-c2ccccc2)no1 | 7.57% | > 100 µM | inactive | – | – | – | – |
| CC(=O)OC[C@H]1O[C@H](OCc2cc(-c3ccc4c(c3)OCO4)no2)[C@H](OC(C)=O)[C@@H](OC(C)=O)[C@@H]1OC(C)=O | 3.15% | > 100 µM | inactive | 2.05% | > 100 µM | – | – |
| CC(=O)Nc1ccc(-c2cc(-c3ccccc3)no2)cc1 | 0% | – | inactive | – | – | – | – |
| O=[N+]([O-])c1ccc(-c2cc(-c3ccc(CO)cc3)on2)cc1 | 15.9% | > 100 µM | inactive | – | – | – | – |
